{"source": "ChEMBL document CHEMBL1156763", "about": "“1,8-Naphthyridines VIII. Novel 5-aminoimidazo[1,2-a] [1,8]naphthyridine-6-carboxamide and 5-amino[1,2,4]triazolo[4,3-a] [1,8]naphthyridine-6-carboxamide derivatives showing potent analgesic or anti-inflammatory activity, respectively, and completely devoid of acute gastrolesivity” (Eur J Med Chem, 2010)", "key": {"[1]": {"system": "Rattus norvegicus", "experiment": "Antiinflammatory activity against carrageenan-induced paw edema in Wistar rat assessed as inhibition of hind paw edema at 50 mg/kg, po administered 1 hr prior to carrageenan challenge measured after 3 hrs relative to control", "type": "functional", "how_it_was_run": "(§1)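 Wistar rats of either sex (250–300 g), fasted overnight, gavaged with compound in 0.5% methylcellulose. 1 h later, 0.1 mL 1% carrageenan injected subcutaneously into the plantar hind paw. Paw volume read by plethysmometer right after injection and 3 h later. Control edema set as 100, % inhibition from swelling difference. Groups of 8–10; Student's t-test.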"}, "[2]": {"system": "Rattus norvegicus", "experiment": "Antiinflammatory activity against carrageenan-induced paw edema in Wistar rat assessed as inhibition of hind paw edema at 6.25 mg/kg, po administered 1 hr prior to carrageenan challenge measured after 3 hrs relative to control", "type": "functional", "how_it_was_run": "as §1"}, "[3]": {"system": "Rattus norvegicus", "experiment": "Antiinflammatory activity against carrageenan-induced paw edema in Wistar rat assessed as inhibition of hind paw edema at 25 mg/kg, po administered 1 hr prior to carrageenan challenge measured after 3 hrs relative to control", "type": "functional", "how_it_was_run": "as §1"}, "[4]": {"system": "Rattus norvegicus", "experiment": "Antiinflammatory activity against carrageenan-induced paw edema in Wistar rat assessed as inhibition of hind paw edema at 1.6 mg/kg, po administered 1 hr prior to carrageenan challenge measured after 3 hrs relative to control", "type": "functional", "how_it_was_run": "as §1"}, "[5]": {"system": "Mus musculus", "experiment": "Sedative activity in Swiss mouse assessed as inhibition of spontaneous locomotor activity at 100 mg/kg, po dose measured for every 5 mins up to 90 mins", "type": "organism-based", "set-up": "dose 100 mg/kg, route oral", "how_it_was_run": "(§2)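 Overnight-fasted mice given compound (0.5% methylcellulose) or vehicle by oral gavage, then housed singly in an activity cage. Locomotion auto-recorded in 5-min intervals for 90 min; pulses of the final 30 min scored. % inhibition versus controls; runs between 9.00 and 13.00; groups of 8–10; Student's t-test.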"}, "[6]": {"system": "Mus musculus", "experiment": "Analgesic activity in Swiss mouse assessed as inhibition of acetic acid-induced writhing response at 100 mg/kg, po administered 1 hr before acetic acid challenge measured for 30 mins relative to control", "type": "functional", "how_it_was_run": "(§3)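 Mice of either sex (25–35 g), fasted overnight, dosed by oral gavage with test agent suspended in 0.5% methylcellulose; controls got vehicle alone. Each hind-limb full extension counted as a writhe over 30 min after the noxious agent. % inhibition from treated vs control writhing; groups of 8–10; Student's t-test. Dosing starts at 100 mg/kg, then halved stepwise.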"}, "[7]": {"system": "Mus musculus", "experiment": "Analgesic activity in Swiss mouse assessed as inhibition of acetic acid-induced writhing response at 50 mg/kg, po administered 1 hr before acetic acid challenge measured for 30 mins relative to control", "type": "functional", "how_it_was_run": "as §3"}, "[8]": {"system": "Rattus norvegicus", "experiment": "Antiinflammatory activity against carrageenan-induced paw edema in Wistar rat assessed as inhibition of hind paw edema at 12.5 mg/kg, po administered 1 hr prior to carrageenan challenge measured after 3 hrs relative to control", "type": "functional", "how_it_was_run": "as §1"}, "[9]": {"system": "Rattus norvegicus", "experiment": "Antiinflammatory activity against carrageenan-induced paw edema in Wistar rat assessed as inhibition of hind paw edema at 3.12 mg/kg, po administered 1 hr prior to carrageenan challenge measured after 3 hrs relative to control", "type": "functional", "how_it_was_run": "as §1"}, "[10]": {"system": "Rattus norvegicus", "experiment": "Antiinflammatory activity against carrageenan-induced paw edema in Wistar rat assessed as inhibition of hind paw edema at 100 mg/kg, po administered 1 hr prior to carrageenan challenge measured after 3 hrs relative to control", "type": "functional", "how_it_was_run": "as §1"}, "[11]": {"system": "Rattus norvegicus", "experiment": "Acute gastrolesivity in Wistar rat assessed as appearance of gastric damage at 200 mg/kg, po after 5 hrs", "type": "toxicity, organism-based, Stomach", "set-up": "dose 200 mg/kg, route oral", "conditions": "in vivo", "how_it_was_run": "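Wistar rats (250–300 g), either sex, fasted overnight; compound suspended in 0.5% methylcellulose, single oral gavage at 200 mg kg^-1 (1 mL 100 g^-1). Stomachs excised 5 h later, fixed in 2% formalin, opened along greater curvature, examined by stereomicroscope by blinded observer. Reported as number of animals with gastric damage over treated animals (eight per group).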"}, "[12]": {"system": "Mus musculus", "experiment": "Sedative activity in Swiss mouse assessed as inhibition of spontaneous locomotor activity at 50 mg/kg, po dose measured for every 5 mins up to 90 mins", "type": "organism-based", "set-up": "dose 50 mg/kg, route oral", "how_it_was_run": "as §2"}, "[13]": {"system": "Mus musculus", "experiment": "Analgesic activity in Swiss mouse assessed as inhibition of acetic acid-induced writhing response at 6.25 mg/kg, po administered 1 hr before acetic acid challenge measured for 30 mins relative to control", "type": "functional", "how_it_was_run": "as §3"}, "[14]": {"system": "Mus musculus", "experiment": "Sedative activity in Swiss mouse assessed as inhibition of spontaneous locomotor activity at 12.5 mg/kg, po dose measured for every 5 mins up to 90 mins", "type": "organism-based", "set-up": "dose 12.5 mg/kg, route oral", "how_it_was_run": "as §2"}, "[15]": {"system": "Mus musculus", "experiment": "Analgesic activity in Swiss mouse assessed as inhibition of acetic acid-induced writhing response at 25 mg/kg, po administered 1 hr before acetic acid challenge measured for 30 mins relative to control", "type": "functional", "how_it_was_run": "as §3"}, "[16]": {"system": "Mus musculus", "experiment": "Analgesic activity in Swiss mouse assessed as inhibition of acetic acid-induced writhing response at 12.5 mg/kg, po administered 1 hr before acetic acid challenge measured for 30 mins relative to control", "type": "functional", "how_it_was_run": "as §3"}, "[17]": {"system": "Mus musculus", "experiment": "Sedative activity in Swiss mouse assessed as inhibition of spontaneous locomotor activity at 10 mg/kg, po dose measured for every 5 mins upto 90 mins", "type": "functional", "how_it_was_run": "as §2"}, "[18]": {"species": "Mus musculus", "experiment": "animal or person", "conditions": "Swiss, po, read-out: INH"}, "[19]": {"system": "Rattus norvegicus", "experiment": "Antiinflammatory activity against carrageenan-induced paw edema in Wistar rat assessed as inhibition of hind paw edema at 10 mg/kg, po administered 1 hr prior to carrageenan challenge measured after 3 hrs relative to control", "type": "functional", "how_it_was_run": "as §1"}}}
{"smiles": "CCNC(=O)c1c(NCC(C)C)c2cccnc2n2c(C(C)C)nnc12", "values": [{"measurement": "inhibition in vivo at 50 mg/kg", "setting": "[1]", "value": 50, "unit": "%"}, {"measurement": "inhibition in vivo at 6.25 mg/kg", "setting": "[2]", "value": 40, "unit": "%"}, {"measurement": "inhibition in vivo at 25 mg/kg", "setting": "[3]", "value": 47, "unit": "%"}, {"measurement": "inhibition in vivo at 1.6 mg/kg", "setting": "[4]", "value": 18, "unit": "%"}, {"measurement": "inhibition at 100 mg/kg", "setting": "[5]", "value": 48, "unit": "%"}, {"measurement": "inhibition in vivo at 100 mg/kg", "setting": "[6]", "value": 81, "unit": "%"}, {"measurement": "inhibition in vivo at 50 mg/kg", "setting": "[7]", "value": 21, "unit": "%"}, {"measurement": "inhibition in vivo at 12.5 mg/kg", "setting": "[8]", "value": 49, "unit": "%"}, {"measurement": "inhibition in vivo at 3.12 mg/kg", "setting": "[9]", "value": 35, "unit": "%"}, {"measurement": "inhibition in vivo at 100 mg/kg", "setting": "[10]", "value": 60, "unit": "%"}, {"measurement": "Activity", "setting": "[11]", "value": "Non-toxic"}]}
{"smiles": "CCOc1cnc2c(C(=O)N(CC)CC)c(N3CCN(C)CC3)c3cccnc3n12", "values": [{"measurement": "inhibition at 50 mg/kg", "setting": "[12]", "value": 46, "unit": "%"}, {"measurement": "inhibition in vivo at 6.25 mg/kg", "setting": "[13]", "value": 17, "unit": "%"}, {"measurement": "inhibition at 12.5 mg/kg", "setting": "[14]", "value": 15, "unit": "%"}, {"measurement": "inhibition in vivo at 25 mg/kg", "setting": "[15]", "value": 54, "unit": "%"}, {"measurement": "inhibition at 100 mg/kg", "setting": "[5]", "value": 60, "unit": "%"}, {"measurement": "inhibition in vivo at 100 mg/kg", "setting": "[6]", "value": 97, "unit": "%"}, {"measurement": "inhibition in vivo at 50 mg/kg", "setting": "[7]", "value": 62, "unit": "%"}, {"measurement": "inhibition in vivo at 100 mg/kg", "setting": "[10]", "value": 26, "unit": "%"}, {"measurement": "Activity", "setting": "[11]", "value": "Non-toxic"}, {"measurement": "inhibition in vivo at 12.5 mg/kg", "setting": "[16]", "value": 48, "unit": "%"}]}
{"smiles": "CN1C(=O)CN=C(c2ccccc2)c2cc(Cl)ccc21", "note": "[DIAZEPAM]", "values": [{"measurement": "inhibition in vivo at 10 mg/kg", "setting": "[17]", "value": 98, "unit": "%"}]}
{"smiles": "COc1ccc2c(c1)c(CC(=O)O)c(C)n2C(=O)c1ccc(Cl)cc1", "note": "[INDOMETHACIN]", "values": [{"measurement": "inhibition in vivo at 10 mg/kg", "setting": "[18]", "value": 84, "unit": "%"}, {"measurement": "inhibition in vivo at 10 mg/kg", "setting": "[19]", "value": 51, "unit": "%"}]}
